# Laboratory results published in ChEMBL document CHEMBL2021838, “Solvent effect on copper-catalyzed azide-alkyne cycloaddition (CuAAC): synthesis of novel triazolyl substituted quinolines as potential anticancer agents” (Bioorg Med Chem Lett, 2012).
# Experiments:
# MDA-MB-231 [1] = assay: Antiproliferative activity against human MDA-MB-231 cells assessed as cell growth inhibition at 10 uM after 24 hrs by MTT assay; type: functional; conditions: MDA-MB-231, 24 h, read-out: GI
# Procedure, shortened: (§1)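 MTT viability assay. Cells seeded at 5 × 10³ per well and cultured with or without compound for 24 h. MTT (5 mg/ml in PBS) was then added in fresh medium and incubated 2 h at 37 °C, followed by DMSO and 1 min agitation. Absorbance was read at 570 nm. Percent inhibition of proliferation was calculated relative to the untreated control. Dose-response used […].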
# K562 [2] = assay: Antiproliferative activity against human K562 cells assessed as cell growth inhibition at 10 uM after 24 hrs by MTT assay; type: functional; conditions: K562, 24 h, read-out: GI; procedure, shortened: as §1
# K562 [3] = assay: Antiproliferative activity against human K562 cells assessed as cell growth inhibition at 1 uM after 24 hrs by MTT assay; type: functional; conditions: K562, 24 h, read-out: GI; procedure, shortened: as §1
# MDA-MB-231 [4] = assay: Antiproliferative activity against human MDA-MB-231 cells assessed as cell growth inhibition at 1 uM after 24 hrs by MTT assay; type: functional; conditions: MDA-MB-231, 24 h, read-out: GI; procedure, shortened: as §1
# K562 [5] = assay: Antiproliferative activity against human K562 cells assessed as cell growth inhibition at 0.5 uM after 24 hrs by MTT assay; type: functional; conditions: K562, 24 h, read-out: GI; procedure, shortened: as §1
# K562 [6] = assay: Antiproliferative activity against human K562 cells assessed as cell growth inhibition after 24 hrs by MTT assay; type: functional, cell-based; conditions: K562, 24 h; procedure, shortened: as §1
# K562 [7] = assay: Antiproliferative activity against human K562 cells assessed as cell growth inhibition at 0.01 uM after 24 hrs by MTT assay; type: functional; conditions: K562, 24 h, read-out: GI; procedure, shortened: as §1
# K562 [8] = assay: Antiproliferative activity against human K562 cells assessed as cell growth inhibition at 0.1 uM after 24 hrs by MTT assay; type: functional; conditions: K562, 24 h, read-out: GI; procedure, shortened: as §1
# MDA-MB-231 [9] = assay: Antiproliferative activity against human MDA-MB-231 cells assessed as cell growth inhibition at 0.01 uM after 24 hrs by MTT assay; type: functional; conditions: MDA-MB-231, 24 h, read-out: GI; procedure, shortened: as §1
# MDA-MB-231 [10] = assay: Antiproliferative activity against human MDA-MB-231 cells assessed as cell growth inhibition at 0.5 uM after 24 hrs by MTT assay; type: functional; conditions: MDA-MB-231, 24 h, read-out: GI; procedure, shortened: as §1
# MDA-MB-231 [11] = assay: Antiproliferative activity against human MDA-MB-231 cells assessed as cell growth inhibition after 24 hrs by MTT assay; type: functional, cell-based; conditions: MDA-MB-231, 24 h; procedure, shortened: as §1
# MDA-MB-231 [12] = assay: Antiproliferative activity against human MDA-MB-231 cells assessed as cell growth inhibition at 0.1 uM after 24 hrs by MTT assay; type: functional; conditions: MDA-MB-231, 24 h, read-out: GI; procedure, shortened: as §1
SMILES,inhibition of growth at 10 µM (MDA-MB-231 [1]) [%],inhibition of growth at 10 µM (K562 [2]) [%],inhibition of growth at 1 µM (K562 [3]) [%],inhibition of growth at 1 µM (MDA-MB-231 [4]) [%],also measured
c1ccc(-c2cn(-c3cc4nnnn4c4ccccc34)nn2)cc1,56,29.9,20.6,52.5,
Cc1ccc(-c2cn(-c3cc4nnnn4c4ccccc34)nn2)cc1,54,44.1,20.6,47.7,
c1ccc(CCc2cn(-c3cc4nnnn4c4ccccc34)nn2)cc1,60.8,38.1,26.7,50.5,
OCc1cn(-c2cc3nnnn3c3ccccc23)nn1,46.8,36.9,21.8,45.8,
OCCCc1cn(-c2cc3nnnn3c3ccccc23)nn1,46.1,52.4,47.1,42,inhibition of growth at 0.5 µM (K562 [5]): 30%; IC50 (K562 [6]): 4600 nM; inhibition of growth at 0.01 µM (K562 [7]): 9%; inhibition of growth at 0.1 µM (K562 [8]): 22%
ClCCCc1cn(-c2cc3nnnn3c3ccccc23)nn1,70.1,35.2,19.9,60.2,inhibition of growth at 0.01 µM (MDA-MB-231 [9]): 11%; inhibition of growth at 0.5 µM (MDA-MB-231 [10]): 46%; IC50 (MDA-MB-231 [11]): 800 nM; inhibition of growth at 0.1 µM (MDA-MB-231 [12]): 24%
CCCCc1cn(-c2cc3nnnn3c3ccccc23)nn1,57.1,34.1,28.2,55.3,
CCCCCCc1cn(-c2cc3nnnn3c3ccccc23)nn1,53.4,37.4,19.1,49.7,
CCCCCc1cn(-c2cc(-n3cc(CCCCC)nn3)c3ccccc3n2)nn1,< 30,< 30,,,
ClCCCc1cn(-c2cc(-n3cc(CCCCl)nn3)c3ccccc3n2)nn1,< 30,< 30,,,
CCCCc1cn(-c2cc(-n3cc(CCCC)nn3)c3ccccc3n2)nn1,< 30,< 30,,,
CCCCCCc1cn(-c2cc(-n3cc(CCCCCC)nn3)c3ccccc3n2)nn1,< 30,< 30,,,
